Consider ten compounds from PubChem BioAssay.

The source made the active and inactive calls.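 Rule for the calls: active = current rise at least 3 SD above the untreated control mean in each of two repeat wells; inactive = the rest.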

Chain of Potassium voltage-gated channel subfamily KQT member 1 (Homo sapiens) (P51787 whole entry, looked up): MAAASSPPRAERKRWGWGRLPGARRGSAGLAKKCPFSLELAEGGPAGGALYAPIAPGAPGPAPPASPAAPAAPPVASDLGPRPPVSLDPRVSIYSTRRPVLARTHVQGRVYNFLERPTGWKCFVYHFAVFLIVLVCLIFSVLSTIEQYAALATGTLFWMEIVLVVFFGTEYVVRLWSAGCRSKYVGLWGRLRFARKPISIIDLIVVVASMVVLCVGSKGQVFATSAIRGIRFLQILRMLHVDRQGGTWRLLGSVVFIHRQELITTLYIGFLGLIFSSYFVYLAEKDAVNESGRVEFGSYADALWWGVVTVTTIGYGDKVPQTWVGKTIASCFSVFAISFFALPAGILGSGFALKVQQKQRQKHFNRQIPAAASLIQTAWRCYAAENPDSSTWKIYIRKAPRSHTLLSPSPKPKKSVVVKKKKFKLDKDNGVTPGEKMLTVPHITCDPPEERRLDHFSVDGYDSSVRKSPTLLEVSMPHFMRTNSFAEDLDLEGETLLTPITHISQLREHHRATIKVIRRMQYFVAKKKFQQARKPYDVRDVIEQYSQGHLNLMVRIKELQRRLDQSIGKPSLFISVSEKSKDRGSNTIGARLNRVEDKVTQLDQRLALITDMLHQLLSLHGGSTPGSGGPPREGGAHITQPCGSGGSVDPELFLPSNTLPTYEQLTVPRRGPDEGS

The assay addresses Potassium voltage-gated channel subfamily KQT member 1 (Homo sapiens) (UniProt P51787). The experiment in a line: KCNQ1 activators by electrophysiology – IonWorks patch clamp, KCNQ1-CHO cells, orthogonal assay for KCNQ1 potentiator project, confirmation (AID 493184). The conditions noted are these: automated patch clamp current, at 10 µM. The method in brief:
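Read-out: Percent current increase versus pre-compound level | Assay system: CHO cells carrying KCNQ1 | Measured by: Automated perforated-patch electrophysiology | Medium: External bath solution at pH 7.4 | Dosing: One dose, 10 µM final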
`c1ccc(-n2cnc3cc(NCc4cccs4)ccc32)cc1`: the result was inactive.
Under `CN(CCCNC(=O)CSc1cc(=O)n(C)c2ccc(Cl)cc12)Cc1ccccc1` stands “inactive”.
Consider `COc1cccc(N=Nc2ccc3cccnc3c2O)c1`, for which the result was inactive.
Next, `Cc1ccc(-c2noc(CCC(=O)Nc3ccccc3N3CCN(C)CC3)n2)cc1`: “inactive”.
Next, `Cc1c(CCC(=O)N2CCC[C@H]2C(=O)O)c(=O)oc2c(C)c3oc4c(c3cc12)CCCC4`: “inactive”.
In the case of `CCOC(=O)c1cc(CC)sc1NC(=O)CC1Sc2ccc(C(F)(F)F)cc2NC1=O` (stereo not given), the result was inactive.
Under `O=C(Nc1nc(=O)c2ccccc2s1)c1ccc(F)cc1` stands “inactive”; under `O=c1c2cc(Br)ccc2nc(-c2ccccc2)n1O`, “inactive”.
Next, `C/C(=N/NC(=O)c1cc(C2CC2)[nH]n1)c1cccs1`: “inactive”.
Under `Cc1nn(CCc2nn[nH]n2)c2nc(-c3ccc(C4CCCCC4)cc3)cc(C(F)(F)F)c12` stands “inactive”.
